Assay outcomes deposited in PubChem by Broad Institute.
The entries come from a sample that favours hits as a whole.
T cruzi growth-1 – T. cruzi proliferation inhibition. T. cruzi beta-gal in NIH3T3, GalScreen luminescence, 90 h. inhibition, % at 8.34 µM. 77,000 compounds, 5.9% hits. AID 624255;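 active = mean inhibition above about 93%, with at least 55% of replicates each passing it, limit read from the data, passing the limit was not always enough; inconclusive = only one of those two conditions holds; inactive = neither condition holds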
IDH1 mut inh – inhibitors of human IDH1 R132H; inhibition, % at 10 µM; IDH1 R132H reductase, diaphorase/resazurin fluorescence, 60 min; AID 624101; 70,000 compounds, 0.18% hits; O75874; in the data active = inhibition above about 34%; inconclusive = no clear call, values can overlap the other calls; inactive = below about 11%
Target sequence (O75874 whole entry R132H): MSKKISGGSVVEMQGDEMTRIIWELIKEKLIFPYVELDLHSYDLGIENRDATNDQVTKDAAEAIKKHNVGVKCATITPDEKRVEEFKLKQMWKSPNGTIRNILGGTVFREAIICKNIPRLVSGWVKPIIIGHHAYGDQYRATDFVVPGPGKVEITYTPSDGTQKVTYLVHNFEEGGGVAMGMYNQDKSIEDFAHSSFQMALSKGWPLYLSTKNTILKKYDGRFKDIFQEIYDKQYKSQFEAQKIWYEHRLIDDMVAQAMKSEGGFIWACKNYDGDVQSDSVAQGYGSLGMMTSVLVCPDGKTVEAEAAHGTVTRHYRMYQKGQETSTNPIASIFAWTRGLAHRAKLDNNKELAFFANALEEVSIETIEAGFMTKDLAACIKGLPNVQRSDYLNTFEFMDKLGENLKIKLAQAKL
KDM4C inh – inhibitors of human demethylase GASC-1 KDM4C; GST-KDM4C 2-372, H3K9me3 peptide, LANCE TR-FRET; inhibition, % at 12.5 µM; 96,000 compounds, 0.15% hits; AID 720574;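 active = mean replicate inhibition above about 25%, with at least 55% of replicates also reaching it, limit read from the data, passing the limit was not always enough; inconclusive = only one of those two conditions met; inactive = neither condition met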
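System: N-terminal GST-fused human GASC-1 (KDM4C) fragment, residues 2-372 / Amount: 10 nM GST-KDM4C in enzyme reaction / Also added: H3K9me3 peptide with Fe(II)/2OG / Times: 30 min demethylation and 1 h detection at room temperature / Signal: LANCE TR-FRET / Read-out basis: Fall in 671/618 emission ratio as inhibition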
T cruzi growth-2 – blocks T. cruzi growth in NIH3T3 host cells; shares compounds with T cruzi growth-1; T. cruzi beta-gal in NIH3T3, GalScreen luminescence, 90 h; inhibition, % at 8.35 µM; 5,600 compounds, 72% hits; AID 651739;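 active = mean replicate inhibition above about 95% and at least 55% of replicates individually reaching it, limit read from the data; inconclusive = only one of the two criteria is met; inactive = neither criterion is met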
T cruzi growth-3 – inhibitors of T. cruzi proliferation; shares compounds with T cruzi growth-1; T. cruzi beta-gal in NIH3T3, GalScreen luminescence, 90 h; inhibition, % at 2.09 µM; 5,600 compounds, 21% hits;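 active = mean inhibition above about 95%, with at least 55% of replicates also reaching it, limit read from the data; inconclusive = meets just one of the two conditions; inactive = meets neither condition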
3T3 cytotox – NIH/3T3 (mouse) viability loss. shares compounds with T cruzi growth-1. 5,600 compounds, 14% hits. AID 651742. cytotoxicity (signal decrease), % at 8.35 µM. NIH/3T3 viability, CellTiter-Glo ATP luminescence, 90 h;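 active = mean signal decrease across replicates above about 35% based on untreated-well scatter, with enough replicates individually passing, limit read from the data; inconclusive = no rule stated though some were filed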
3T3 cytotox 2 – cytotoxicity in mouse NIH/3T3 fibroblasts | NIH/3T3 viability, CellTiter-Glo ATP luminescence, 90 h | 5,600 compounds, 56% hits | inhibition, % at 24.9 µM | shares compounds with T cruzi growth-1;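 active = mean loss of cell viability signal at or above a set limit, and enough replicates individually reaching it; inconclusive = meets only the mean limit or only the replicate share; inactive = meets neither condition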
Each line names hits and unclear results; the compound was inactive in the other large screens (follow-up assays come after a bar, where shown).

C[C@H](CO)N1C[C@H](C)[C@H](CN(C)C(=O)c2ccc3c(c2)OCO3)Oc2cc(-c3ccncc3)ccc2S1(=O)=O	T cruzi growth-1 104 | T cruzi growth-2 inactive | T cruzi growth-3 inactive | 3T3 cytotox inactive | 3T3 cytotox 2 28
O=C(C1CCC1)N1CCCCN2[C@H](CO)[C@@H](c3ccc(C#CC4(O)CCCC4)cc3)[C@@H]2C1	none (no result: IDH1 mut inh)
CN(c1cccc(NC(=O)c2ccc(NS(=O)(=O)c3ccccc3)cc2)c1)S(C)(=O)=O	none (no result: T cruzi growth-1, KDM4C inh)
O=C(CN1CCOCC1)N1CCCCN2[C@H](CO)[C@@H](c3ccc(/C=C/c4ccccc4)cc3)[C@@H]2C1	none (no result: IDH1 mut inh)
Cc1cccc(NC(=O)C(C)NS(=O)(=O)c2ccccc2)c1 (stereo not given)	none (no result: T cruzi growth-1, KDM4C inh)
C[C@@H]1CN([C@@H](C)CO)C(=O)Cc2cc(N(C)C)ccc2O[C@@H]1CN(C)Cc1ccc(C(F)(F)F)cc1	none
CC1(C)CC(=O)c2c(O)cc(OCC(=O)c3cccc([N+](=O)[O-])c3)cc2O1	none (no result: T cruzi growth-1, KDM4C inh)
C[C@@H]1CN([C@@H](C)CO)C(=O)c2cc(NC(=O)Nc3ccc(C(F)(F)F)cc3)ccc2O[C@@H](C)CCCCO[C@@H]1CN(C)S(=O)(=O)c1ccccc1	none (no result: IDH1 mut inh)
C[C@@H]1CN([C@H](C)CO)C(=O)c2cc(NC(=O)Cc3ccccc3)ccc2O[C@@H](C)CCCCO[C@H]1CN(C)S(=O)(=O)c1ccc(Cl)cc1	T cruzi growth-1 96 (no result: IDH1 mut inh) | T cruzi growth-2 107 | T cruzi growth-3 inactive | 3T3 cytotox inactive | 3T3 cytotox 2 inactive
CCC(=O)N1CCCCN2[C@@H](CO)[C@H](c3ccc(-c4ccc(F)cc4)cc3)[C@@H]2C1	T cruzi growth-1 101 (no result: IDH1 mut inh) | T cruzi growth-2 inactive | T cruzi growth-3 inactive | 3T3 cytotox inactive | 3T3 cytotox 2 61
Cc1ccc(N(Cc2ccc(C(=O)Nc3cc([N+](=O)[O-])ccc3C)cc2)S(C)(=O)=O)cc1C	none (no result: T cruzi growth-1, KDM4C inh)
CCCC#Cc1ccc([C@H]2[C@@H](CO)N3CCCCN(Cc4cccnc4)C[C@@H]23)cc1	T cruzi growth-1 110 (no result: IDH1 mut inh) | T cruzi growth-2 101 | T cruzi growth-3 inactive | 3T3 cytotox 43 | 3T3 cytotox 2 78
COc1ccc(NC(=O)Nc2ccc3c(c2)C(=O)N([C@@H](C)CO)C[C@@H](C)[C@H](CN(C)C(=O)NC2CCCCC2)OCCCC[C@@H](C)O3)cc1	none
COc1cccc(-c2ccc([C@H]3[C@H]4CN(S(=O)(=O)c5cccs5)CCCCN4[C@H]3CO)cc2)c1	none (no result: IDH1 mut inh)
CC(C)CC#Cc1ccc2c(c1)O[C@@H](CN(C)Cc1ccncc1)[C@@H](C)CN([C@@H](C)CO)S2(=O)=O	T cruzi growth-1 122 | T cruzi growth-2 109 | T cruzi growth-3 inactive | 3T3 cytotox inactive | 3T3 cytotox 2 109
COc1ccc(NC(=O)Nc2ccc3c(c2)C(=O)N([C@@H](C)CO)C[C@@H](C)[C@@H](CN(C)Cc2ccc(-c4ccccc4)cc2)O3)cc1	T cruzi growth-1 100 | T cruzi growth-2 104 | T cruzi growth-3 108 | 3T3 cytotox 55 | 3T3 cytotox 2 84
O=C(/C=C/c1ccccc1)OC[C@]12O[C@H]1[C@@H](O)[C@@H]1C=CO[C@@H](O[C@@H]3O[C@H](CO)[C@@H](O)[C@H](O)[C@H]3O)[C@@H]12	none (no result: T cruzi growth-1, KDM4C inh)
C[C@@H]1CCCCO[C@H](CN(C)Cc2ccc(C(F)(F)F)cc2)[C@H](C)CN([C@@H](C)CO)C(=O)c2cc(NC(=O)Nc3ccccc3)ccc2O1	none (no result: IDH1 mut inh)
C[C@@H]1CCCCO[C@H](CN(C)S(=O)(=O)c2ccc(Cl)cc2)[C@@H](C)CN([C@@H](C)CO)C(=O)c2cc(NC(=O)Cc3ccccc3)ccc2O1	T cruzi growth-1 105 | T cruzi growth-2 105 | T cruzi growth-3 inactive | 3T3 cytotox inactive | 3T3 cytotox 2 46
COCC(=O)N1CCCCN2[C@H](C1)[C@@H](c1ccc(-c3ccc(F)cc3)cc1)[C@@H]2CO	none (no result: IDH1 mut inh)
CCc1ccc(-n2c(SCC(=O)c3ccc(Cl)cc3)nnc2-c2ccncc2)cc1	none (no result: T cruzi growth-1, KDM4C inh)
OC[C@H]1[C@@H](c2ccc(C#Cc3cccnc3)cc2)[C@H]2CN(Cc3ccccc3F)CCCCN21	T cruzi growth-1 inconclusive (no result: IDH1 mut inh) | T cruzi growth-2 106 | T cruzi growth-3 inactive | 3T3 cytotox inactive | 3T3 cytotox 2 74
C[C@@H]1CN([C@@H](C)CO)S(=O)(=O)c2ccc(C3=CCCCC3)cc2O[C@H]1CN(C)Cc1cncnc1	none
CCOC(=O)COc1ccc(-c2nc3c([nH]2)c(=O)n(C)c(=O)n3C)cc1OC	none (no result: T cruzi growth-1, KDM4C inh)
C[C@@H]1CCCCO[C@H](CN(C)Cc2ccc(C(F)(F)F)cc2)[C@H](C)CN([C@H](C)CO)C(=O)c2cc(NC(=O)Nc3ccccc3)ccc2O1	T cruzi growth-1 inconclusive | T cruzi growth-2 96 | T cruzi growth-3 120 | 3T3 cytotox inactive | 3T3 cytotox 2 inactive
CCc1nnc(SCC(=O)Nc2cccc([N+](=O)[O-])c2)o1	none (no result: T cruzi growth-1, KDM4C inh)
